High-throughput results deposited in PubChem BioAssay by several laboratories.
Most compounds without a hit are left out; they make up all but 1.5% or so of the library.
m5-HT2A agonist: mouse Htr2a agonists via beta-arrestin recruitment, primary screen, cell-based, luminescence. 5-hydroxytryptamine receptor 2A (Mus musculus), P35363. CHO-K1 mHTR2A beta-arrestin complementation; percent of 30 µM serotonin response. 360,000 compounds, 0.66% hits. activation, % at 7.6 µM. AID 624169, 2012;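 active = activation above a run cutoff, the mean activation of all tested compounds plus 3 SD, cut at about 14% in these data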
APJ antagonist: antagonists of human apelin receptor APJ, primary screen, CHO-K1 cells, beta-arrestin complementation, luminescence. 330,000 compounds, 0.32% hits. inhibition, % at 20 µM;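 active = inhibition above about 40% at 20 µM, limit read from the data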;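 also: cells challenged with 10 nM apelin-13 agonist together with compound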
NTR1 ag: agonists of human NTR1, primary screen, imaging, U2OS cells, beta-arrestin-GFP, high content | 330,000 compounds, 0.17% hits | activation, % at 20 µM | NTR1-U2OS beta-arrestin-GFP spot imaging, agonist mode | Neurotensin receptor type 1 (Homo sapiens), P30989 | AID 493036, 2011;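 active = activation at or above 40% of the spot to cytoplasm intensity ratio, with at least 20 cells analyzed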
CCR6 antag: CCR6 receptor antagonists, primary screen, cell-based, CHO-K1, luminescence, beta-arrestin, uHTS; C-C chemokine receptor type 6 (Homo sapiens), P51684; CHO-K1 CCR6 PathHunter beta-arrestin, CCL20-stimulated; inhibition, % at 20 µM; 340,000 compounds, 0.49% hits;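 active = compounds whose inhibition of the agonist-driven luminescence signal at 20 µM reaches about 50%, limit read from the data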;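 also: cells stimulated with CCL20 at 14 nM final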
CXCR6 block: CXCR6 receptor inhibitors, primary screen, cell-based, beta-arrestin, luminescence, CHO-K1 PathHunter, 1536-well | inhibition, % at 20 µM | 360,000 compounds, 0.36% hits | AID 602244, 2012; in the data active = inhibition above about 34%, passing the limit was not always enough;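 also: antagonist mode with CXCL16 agonist at 10 nM final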
Target sequence (O00574 whole entry, looked up): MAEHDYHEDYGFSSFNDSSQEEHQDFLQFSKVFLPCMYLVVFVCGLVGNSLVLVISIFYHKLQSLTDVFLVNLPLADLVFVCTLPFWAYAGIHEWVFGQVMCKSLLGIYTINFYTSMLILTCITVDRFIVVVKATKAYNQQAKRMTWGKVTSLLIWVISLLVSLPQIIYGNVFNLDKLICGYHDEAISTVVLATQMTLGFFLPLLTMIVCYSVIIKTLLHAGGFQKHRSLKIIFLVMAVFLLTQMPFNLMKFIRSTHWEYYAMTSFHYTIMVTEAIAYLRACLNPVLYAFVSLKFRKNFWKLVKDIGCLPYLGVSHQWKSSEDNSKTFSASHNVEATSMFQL
APJ ag: agonists of human apelin receptor APJ, primary screen, CHO-K1 cells, PathHunter beta-arrestin, luminescence. 0% DMSO wells, 100% apelin. P35414. activation, % at 20 µM. 330,000 compounds, 0.11% hits;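 active = activation more than six SD over the plate average, tested at 20 µM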
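Test system: CHO-K1 APJ beta-arrestin complementation cell line | Compound: Single test compound dose, 20 µM final, 1% DMSO | Incubation: Compound 90 min 25 °C, reagent 1 h | Measured by: beta-gal luminescence | Read-out basis: APJ–arrestin association signal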
NTR1 ag conf: NTR1 agonists, single-dose retest, confirmation, imaging, U2OS cells, beta-arrestin-GFP, single concentration; shares compounds with NTR1 ag; NTR1-U2OS beta-arrestin-GFP translocation imaging; activation, % at 20 µM; 480 compounds, 38% hits;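 active = mean activation at 20 µM of at least 40%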
Large screens that a line does not name were inactive (follow-up assays come after a bar, where shown).

CSCCC(NS(=O)(=O)c1ccc(Cl)cc1)C(=O)OCC(=O)c1c(C)[nH]c2ccccc12 (centres undefined)	NTR1 ag 41 | NTR1 ag conf inactive
COc1cc2c3nnc(-c4ccc(F)cc4)c-3cn(Cc3cccc(F)c3)c2cc1OC	NTR1 ag 65 | NTR1 ag conf 71
Cc1ccc(-c2nc3cccnc3o2)cc1NC(=O)COc1ccc(C(C)(C)C)cc1	NTR1 ag 62 | NTR1 ag conf inactive
CCc1cccc(C)c1NC(=O)c1ccc2c(c1)CCN2S(C)(=O)=O	none
O=C(CSCC(=O)OCC(=O)c1ccc(Br)cc1)Nc1ccc(Br)cc1	none
Cc1cccc(NC(=O)c2nc[nH]c2C(=O)N[C@H](C)c2ccccc2)c1	NTR1 ag 47.6 | NTR1 ag conf inactive
CCOC(=O)c1cc(-c2ccc(/C=N\n3cnnc3)o2)ccc1Cl	none
Cn1c(=O)n(C)c2cc([N+](=O)[O-])c(N3CCN(C(=O)c4cccc(F)c4)CC3)cc21	none
Oc1c(C(c2cccs2)N2CCN(c3ccccc3)CC2)ccc2cccnc12 (centres undefined)	none (no result: m5-HT2A agonist, CCR6 antag, CXCR6 block)
COc1ccc(-c2coc3cc(OC(C)=O)ccc3c2=S)cc1	none (no result: APJ antagonist, NTR1 ag, APJ ag)
O=C(Cc1cccs1)Nc1nc(-c2ccc(F)c(F)c2)cs1	NTR1 ag 52 | NTR1 ag conf inactive
COc1cc(/C=N/NC(=O)c2ccc(F)cc2)ccc1OC(=O)c1ccco1	none
Oc1[nH]c2ccccc2c1N=Nc1ccccn1	none (no result: APJ antagonist, NTR1 ag, APJ ag)
CC(C)(C)c1ccc(NC(=O)COC(=O)c2ccc3ncsc3c2)cc1	none
COc1cc(NC(=O)Nc2cccn3nc(COCCO)nc23)cc(OC)c1OC	none (no result: APJ antagonist, NTR1 ag, CCR6 antag, APJ ag)
OC(CNCCc1ccc(C(F)(F)F)cc1)COc1ccc2ccccc2c1 (centres undefined)	NTR1 ag 51 | NTR1 ag conf inactive
O=C(Nc1nc(-c2nc3ccccc3s2)cs1)C1COc2ccccc2O1 (centres undefined)	NTR1 ag 41 | NTR1 ag conf inactive
COc1ccc(C2CC(c3ccccc3)=NN2c2ccc(S(N)(=O)=O)cc2)cc1 (centres undefined)	none
COC(=O)C1=C(C)N(Cc2ccccc2)C(=NCc2ccccc2)N[C@H]1c1cccc(C(F)(F)F)c1	NTR1 ag 43.7 | NTR1 ag conf 75.2
Cc1ccc(NC(=O)c2nc[nH]c2C(=O)N[C@H](C)c2ccccc2)cc1	NTR1 ag 41.3 | NTR1 ag conf inactive
N=c1c(-c2nc3ccccc3[nH]2)cc(C(=O)c2cccs2)nn1-c1ccccc1	NTR1 ag 52 | NTR1 ag conf inactive
Cc1cccc(NC(=O)CCC(=O)N/N=C/c2cc([N+](=O)[O-])ccc2O)c1	none
O=C(Oc1ccc[nH]c1=O)c1ccccc1	none (no result: APJ antagonist, NTR1 ag, CCR6 antag, APJ ag)
CCOC(=O)[C@]12CCCC=C1N(Cc1ccc(Cl)cc1Cl)C(=O)[C@H](CC(=O)N1CCOCC1)C2	none (no result: APJ antagonist, NTR1 ag, CCR6 antag, APJ ag)
COc1ccc(OC)c(-c2csc(NC(=O)C3COc4ccccc4O3)n2)c1 (centres undefined)	none
Cc1ccc2nc(C(C)(C)C)c(Cc3ccccc3C(F)(F)F)n2c1	none (no result: APJ antagonist, NTR1 ag, CCR6 antag, APJ ag)
CC(=O)Nc1cccc(C(=O)/C=C/c2ccc(Br)cc2)c1	NTR1 ag 48 | NTR1 ag conf 73
Cc1cc(C)n(-c2nc(Nc3ccccc3C(F)(F)F)nc(-n3nc(C)cc3C)n2)n1	NTR1 ag 57 | NTR1 ag conf 43
Oc1ccc(-c2nc3c4c(ncn3n2)-c2ccccc2CC42CCCC2)cc1	NTR1 ag 46 | NTR1 ag conf inactive
